{
  "source": "ChEMBL document CHEMBL4765302",
  "about": "“Design, synthesis and biological evaluation of novel histone deacetylase1/2 (HDAC1/2) and cyclin-dependent Kinase2 (CDK2) dual inhibitors against malignant cancer” (Eur J Med Chem, 2020)",
  "key": {"A-375 [1]": {"tested_on": "A-375", "test": "Induction of apoptosis in human A-375 cells assessed as early apoptotic cells at 1 uM incubated for 48 hrs by annexin V-FITC and PI staining based flow cytometry (reference value: 1.34 %)", "type": "functional"}, "A-375 [2]": {"tested_on": "A-375", "test": "Induction of apoptosis in human A-375 cells assessed as necrotic cells at 2 uM incubated for 48 hrs by annexin V-FITC and PI staining based flow cytometry (reference value: 0.139 %)", "type": "functional"}, "NCI-H460 [3]": {"tested_on": "NCI-H460", "test": "Induction of apoptosis in human NCI-H460 cells assessed as necrotic cells at 0.5 uM incubated for 48 hrs by annexin V-FITC and PI staining based flow cytometry (reference value: 0.632 %)", "type": "functional"}, "[4]": {"test": "Half life in ICR mouse at 4 mg/kg, iv measured upto 24 hrs by LC-MS/MS analysis", "type": "ADME, organism-based", "conditions": "in vivo", "procedure,_shortened": "(§1)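 Male ICR mice (N=9). Single dose, either 4 mg/kg intravenous or 20 mg/kg intraperitoneal. Parameters derived: T1/2, Tmax, Cmax, AUC0-t, MRT0-t and CL, with F for the intraperitoneal arm.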"}, "HCT-116 [5]": {"tested_on": "HCT-116", "test": "Induction of apoptosis in human HCT-116 cells assessed as late apoptotic cells at 1 uM incubated for 48 hrs by annexin V-FITC and PI staining based flow cytometry (reference value: 1.88 %)", "type": "functional"}, "NCI-H460 [6]": {"tested_on": "NCI-H460", "test": "Induction of cell cycle arrest in human NCI-H460 cells assessed as reduction in G0/G1 phase at 0.5 to 2 uM incubated for 24 hrs by PI staining based flow cytometry", "type": "functional", "conditions": "dose 0.5-2 µM", "procedure,_shortened": "(§2)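 Treatment at 2, 1 and 0.5 μM for 24 h, alongside CS055 and roscovitine, against a DMSO (0.1 %) blank. Cells then stained with propidium iodide and analyzed by flow cytometry.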"}, "[7]": {"test": "Tmax in ICR mouse at 20 mg/kg, ip measured upto 24 hrs by LC-MS/MS analysis", "conditions": "in vivo"}, "NCI-H460 [8]": {"tested_on": "NCI-H460", "test": "Antimigratory activity against human NCI-H460 cells assessed as inhibition of migration at 0.5 uM incubated for 48 hrs by microscopic based wound healing test", "type": "functional, cell-based", "procedure,_shortened": "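Scratch (wound-healing) migration assay in A375 and H460 cells seeded in 12-well plates. Cells exposed to compound, CS055, roscovitine or DMSO blank for 48 h. At least two independent experiments.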"}, "A-375 [9]": {"tested_on": "A-375", "test": "Induction of apoptosis in human A-375 cells assessed as late apoptotic cells at 0.5 uM incubated for 48 hrs by annexin V-FITC and PI staining based flow cytometry (reference value: 2.24 %)", "type": "functional"}, "HCT-116 [10]": {"tested_on": "HCT-116", "test": "Induction of apoptosis in human HCT-116 cells assessed as early apoptotic cells at 2 uM incubated for 48 hrs by annexin V-FITC and PI staining based flow cytometry (reference value: 4.14 %)", "type": "functional"}, "HeLa [11]": {"tested_on": "HeLa", "test": "Induction of apoptosis in human HeLa cells assessed as early apoptotic cells at 0.5 uM incubated for 48 hrs by annexin V-FITC and PI staining based flow cytometry (reference value: 0.528 %)", "type": "functional"}, "NCI-H460 [12]": {"tested_on": "NCI-H460", "test": "Cytotoxicity against human NCI-H460 cells assessed as effect on cell morphology at 0.5 to 8 micromol incubated for 48 hrs by microscopic analysis", "type": "functional, cell-based", "conditions": "dose 0.5-8 µmol", "procedure,_shortened": "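Five cancer cell lines treated with compound or DMSO (0.1 %) for 48 h. Morphology inspected by light microscopy at 10× objective.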"}, "NCI-H460 [13]": {"tested_on": "NCI-H460", "test": "Induction of apoptosis in human NCI-H460 cells assessed as viable cells at 2 uM incubated for 48 hrs by annexin V-FITC and PI staining based flow cytometry (reference value: 90.4 %)", "type": "functional", "conditions": "read-out: Activity"}, "HeLa [14]": {"tested_on": "HeLa", "test": "Induction of apoptosis in human HeLa cells assessed as necrotic cells at 1 uM incubated for 48 hrs by annexin V-FITC and PI staining based flow cytometry (reference value: 0.124 %)", "type": "functional"}, "HCT-116 [15]": {"tested_on": "HCT-116", "test": "Induction of apoptosis in human HCT-116 cells assessed as late apoptotic cells at 2 uM incubated for 48 hrs by annexin V-FITC and PI staining based flow cytometry (reference value: 1.88 %)", "type": "functional"}, "HCT-116 [16]": {"tested_on": "HCT-116", "test": "Induction of cell cycle arrest in human HCT-116 cells assessed as reduction in G0/G1 phase at 0.5 to 2 uM incubated for 24 hrs by PI staining based flow cytometry", "type": "functional", "conditions": "dose 0.5-2 µM", "procedure,_shortened": "as §2"}, "[17]": {"test": "Clearance in ICR mouse at 4 mg/kg, iv measured upto 24 hrs by LC-MS/MS analysis", "type": "ADME, organism-based", "conditions": "in vivo", "procedure,_shortened": "as §1"}, "NCI-H460 [18]": {"tested_on": "NCI-H460", "test": "Induction of apoptosis in human H460 cells assessed as apoptosis rate at 2 uM incubated for 48 hrs by annexin V-FITC and PI staining based flow cytometry relative to control", "type": "functional"}, "HCT-116 [19]": {"tested_on": "HCT-116", "test": "Induction of cell cycle arrest in human HCT-116 cells assessed as G2/M phase at 0.5 uM incubated for 24 hrs by PI staining based flow cytometry (reference value: 27.46 %)", "type": "functional", "procedure,_shortened": "as §2"}, "A-375 [20]": {"tested_on": "A-375", "test": "Induction of apoptosis in human A-375 cells assessed as viable cells at 2 uM incubated for 48 hrs by annexin V-FITC and PI staining based flow cytometry (reference value: 96.3 %)", "type": "functional", "conditions": "read-out: Activity"}, "HepG2": {"tested_on": "HepG2", "test": "Antiproliferative activity against human HepG2 cells assessed as reduction in cell growth at 2 uM incubated for 72 hrs by CCK-8 assay relative to control", "type": "functional"}, "Histone deacetylase 2": {"biological_target": "Histone deacetylase 2 (Homo sapiens, UniProt Q92769)", "sequence (Q92769 whole entry)": "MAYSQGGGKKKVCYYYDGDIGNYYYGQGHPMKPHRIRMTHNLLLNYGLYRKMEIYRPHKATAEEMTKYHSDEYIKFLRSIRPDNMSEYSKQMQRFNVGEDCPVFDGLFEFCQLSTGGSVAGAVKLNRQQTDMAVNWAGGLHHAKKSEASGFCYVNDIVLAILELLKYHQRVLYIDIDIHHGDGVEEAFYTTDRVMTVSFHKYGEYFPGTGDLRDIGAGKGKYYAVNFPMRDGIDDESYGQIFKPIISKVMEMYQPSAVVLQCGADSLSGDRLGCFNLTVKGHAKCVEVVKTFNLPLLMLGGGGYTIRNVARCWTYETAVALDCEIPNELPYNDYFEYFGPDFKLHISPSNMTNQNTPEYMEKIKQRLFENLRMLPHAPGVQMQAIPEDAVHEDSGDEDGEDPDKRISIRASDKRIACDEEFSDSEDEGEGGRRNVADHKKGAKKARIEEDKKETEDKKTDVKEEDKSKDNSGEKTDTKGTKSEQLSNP", "test": "Inhibition of recombinant human HDAC2 using FLUOR-DE-LYS-Green as substrate incubated for 10 mins followed by substrate addition and measured after 30 mins by fluorescence based assay", "procedure,_shortened": "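IC50 values reported as means of at least two separate determinations, expressed as mean ±SD.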"}, "NCI-H460 [21]": {"tested_on": "NCI-H460", "test": "Induction of apoptosis in human NCI-H460 cells assessed as early apoptotic cells at 2 uM incubated for 48 hrs by annexin V-FITC and PI staining based flow cytometry (reference value: 2.88 %)", "type": "functional"}, "NCI-H460 [22]": {"tested_on": "NCI-H460", "test": "Induction of apoptosis in human NCI-H460 cells assessed as late apoptotic cells at 0.5 uM incubated for 48 hrs by annexin V-FITC and PI staining based flow cytometry (reference value: 6.11 %)", "type": "functional"}, "HCT-116 [23]": {"tested_on": "HCT-116", "test": "Antiproliferative activity against human HCT-116 cells assessed as reduction in cell growth at 8 uM incubated for 72 hrs by CCK-8 assay relative to control", "type": "functional"}, "NCI-H460 [24]": {"tested_on": "NCI-H460", "test": "Induction of apoptosis in human NCI-H460 cells assessed as early apoptotic cells at 0.5 uM incubated for 48 hrs by annexin V-FITC and PI staining based flow cytometry (reference value: 2.88 %)", "type": "functional"}, "A-375 [25]": {"tested_on": "A-375", "test": "Induction of apoptosis in human A-375 cells assessed as necrotic cells at 0.5 uM incubated for 48 hrs by annexin V-FITC and PI staining based flow cytometry (reference value: 0.139 %)", "type": "functional"}, "HCT-116 [26]": {"tested_on": "HCT-116", "test": "Antitumor activity against human HCT-116 cells xenografted in Balb/c mouse assessed as tumor growth inhibition at 100 mg/kg, ip administered for 21 days and measured on day 21 relative to control", "type": "functional", "conditions": "HCT-116, ip, 504 h, time 21 day, read-out: GI", "procedure,_shortened": "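HCT116 xenografts in BALB/c nude mice. Dosing started when tumours reached 100–300 mm³: intraperitoneal injection once daily for 21 days at 25, 50 or 100 mg/kg, versus blank. Body weight monitored. Tumour growth inhibition computed against blank.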"}, "HCT-116 [27]": {"tested_on": "HCT-116", "test": "Induction of apoptosis in human HCT-116 cells assessed as viable cells at 2 uM incubated for 48 hrs by annexin V-FITC and PI staining based flow cytometry (reference value: 93.9 %)", "type": "functional", "conditions": "read-out: Activity"}},
  "note": "Calls of active or inactive are those of the source. The calls are words filed in the database; no cut-off is given here.",
  "data": [
    {"smiles": "Cc1ccc(Nc2nc(Cl)nc3c2ncn3Cc2ccc(C(=O)Nc3ccccc3N)cc2)cc1", "values": [
      {"measurement": "Activity", "setting": "A-375 [1]", "result": 8, "unit": "%"},
      {"measurement": "Activity", "setting": "A-375 [2]", "result": 0.453, "unit": "%"},
      {"measurement": "Activity", "setting": "NCI-H460 [3]", "result": 0.254, "unit": "%"},
      {"measurement": "half-life", "setting": "[4]", "result": 1.48, "unit": "h"},
      {"measurement": "Activity", "setting": "HCT-116 [5]", "result": 14, "unit": "%"},
      {"measurement": "Activity", "setting": "NCI-H460 [6]", "result": "Active"},
      {"measurement": "Tmax", "setting": "[7]", "result": 2, "unit": "h"},
      {"measurement": "inhibition", "setting": "NCI-H460 [8]", "result": "Active"},
      {"measurement": "Activity", "setting": "A-375 [9]", "result": 72.2, "unit": "%"},
      {"measurement": "Activity", "setting": "HCT-116 [10]", "result": 76.2, "unit": "%"},
      {"measurement": "Activity", "setting": "HeLa [11]", "result": 4.36, "unit": "%"},
      {"measurement": "Activity", "setting": "NCI-H460 [12]", "result": "Active"},
      {"measurement": "viability at 2 µM", "setting": "NCI-H460 [13]", "result": 31.9, "unit": "%"},
      {"measurement": "Activity", "setting": "HeLa [14]", "result": 0.363, "unit": "%"},
      {"measurement": "Activity", "setting": "HCT-116 [15]", "result": 13.4, "unit": "%"},
      {"measurement": "Activity", "setting": "HCT-116 [16]", "result": "Active"},
      {"measurement": "clearance", "setting": "[17]", "result": 23.3, "unit": "mL/min/kg"},
      {"measurement": "Activity", "setting": "NCI-H460 [18]", "result": 59.1, "unit": "%"},
      {"measurement": "Activity", "setting": "HCT-116 [19]", "result": 76.99, "unit": "%"},
      {"measurement": "viability at 2 µM", "setting": "A-375 [20]", "result": 7.6, "unit": "%"},
      {"measurement": "inhibition at 2 µM", "setting": "HepG2", "result": 76.2, "unit": "%"},
      {"measurement": "IC50", "setting": "Histone deacetylase 2", "result": 23.1, "unit": "nM"},
      {"measurement": "Activity", "setting": "NCI-H460 [21]", "result": 12, "unit": "%"},
      {"measurement": "Activity", "setting": "NCI-H460 [22]", "result": 4.31, "unit": "%"},
      {"measurement": "inhibition at 8 µM", "setting": "HCT-116 [23]", "result": 81.5, "unit": "%"},
      {"measurement": "Activity", "setting": "NCI-H460 [24]", "result": 6.74, "unit": "%"},
      {"measurement": "Activity", "setting": "A-375 [25]", "result": 0.852, "unit": "%"},
      {"measurement": "inhibition in vivo at 100 mg/kg", "setting": "HCT-116 [26]", "result": 44, "unit": "%"},
      {"measurement": "viability at 2 µM", "setting": "HCT-116 [27]", "result": 9.72, "unit": "%"}
    ]}
  ]
}
